bCat KO growth = beta-catenin-lacking colon tumor cell growth suppression. HCT116 beta-catenin knockout viability, CellTiter-Glo, 60 h; stronger effect = lower value. viability, % at 10 µM. hit rate 1.5% among 140,000. AID 818;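 active means viability at or under a set limit, the compound median less 4 SD, cut at about 6% in these data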;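 further: 0% = Hyamine 1622 control at 20 µM and 100% = untreated cell control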
SDO1 yeast rescue = restores growth of sdo1-depleted yeast. S. cerevisiae sdo1-depleted JHY4D growth rescue, OD600 30 h; stronger effect = higher value; pdr5 snq2 efflux-pump mutant strain. z-score at 10 µM. hit rate 0.21% among 140,000. AID 817;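 active means z-score above 3 at both the 24 hr and the 30 hr optical density reads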;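 further: z-score against mean and SD of all compound wells on the same plate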
BB579 growth dn = reduces growth of yeast BB579 in restrictive medium; S. cerevisiae BB579 growth, OD615, 48 h; inhibition, % at 10 µM; hit rate 0.51% among 140,000; AID 804;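 active means inhibition above a set limit, 3 SD over the mean compound inhibition, cut at about 44% in these data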
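test system = yeast BB579 (DeaD) | buffer or medium = restrictive CSMM-D medium | doses = single compound dose of 10 µM, 0.25% DMSO final | times = 4 h preincubation and 48 h exposure at 30 °C | technique = culture absorbance at 615 nm | benchmarks = amphotericin B 10 µg/mL, positive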
Yeast lifespan up = extends the lifespan of yeast | S. cerevisiae growth with nicotinamide, OD615; deaD strain in restrictive glucose medium | inhibition of the nicotinamide effect, % at 10 µM | AID 775 | hit rate 0.68% among 130,000;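 active means inhibition above a set limit, placed 3 SD over the median of all compounds, cut at about 26% in these data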;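 further: 0% = nicotinamide-treated wells and 100% = cells grown without nicotinamide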
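Test system: DeaD-strain S. cerevisiae / Buffer or medium: restrictive glucose medium / Also added: nicotinamide 1.5 mM / Doses: one concentration, 10 µM, DMSO 0.25% / Schedule: 48 h at 30 °C / Signal: OD615 measurement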
HCT116 PTEN-null = PTEN-deleted cell growth suppression; HCT116 PTEN-null viability, CellTiter-Glo, 60 h; stronger effect = lower value; viability, % at 10 µM; hit rate 1.2% among 140,000; AID 827;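 active means viability at or below a set limit, 4 SD under the median of all tested compounds, cut at about 3.7% in these data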;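 further: PTEN knockout HCT116 line with beta catenin targeted HCT116 as companion control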
* hit, by the source's call; . = not tested or not shown. Hits are enriched below; roughly 2.8% of the tested compounds scored in any of these assays.

SMILES	bCat KO growth	SDO1 yeast rescue	BB579 growth dn	Yeast lifespan up	HCT116 PTEN-null
O=C(CSCc1ccccc1)Nc1ccc(F)c(F)c1	93	0.2	-17	-6	91
CC(C)CCNC(=O)C(c1ccco1)N(C(=O)Cn1nnc2ccccc21)c1ccc2c(c1)OCO2 (stereo not drawn)	3.1*	-0.31	-50	0	3.3*
Cc1cc(Oc2nc3c(C)cccn3c(=O)c2/C=C(\C#N)S(=O)(=O)c2ccccc2)ccc1Cl	1.6*	-1.7	-37	6	2.3*
Cc1cc(C)c(C)c(OC(=O)c2sc(Cl)nc2C)c1	1.7*	-0.79	-16	-5	2.3*
COc1cccc(N2CCN(c3ncnc4c3[nH]c3ccccc34)CC2C)c1 (stereo not drawn)	4.7*	-2	-30	-10	7
COc1ccc(C(=O)N/N=C/c2sc3ccccc3c2O)cc1	3.3*	0.09	85*	-2	3.5*
Cc1cc(=O)oc2cc(Oc3ccc([N+](=O)[O-])cc3[N+](=O)[O-])ccc12	22	-0.76	-29	16	20
CCOc1ccc(NS(=O)(=O)c2ccc(NC(=O)[C@@H]3CCCC[C@@H]3C(=O)O)cc2)cc1	91	0.99	-16	-3	91
COc1ccc(-n2c(SCC(=O)Nc3sc4c(c3C#N)CCCC4)nnc2-c2ccccc2OC)cc1	79	-0.24	-22	.	81
CCCCC1C(=O)CC[C@H]2[C@@H]1CC(=O)[C@@H]2C/C=C\CCCC(=O)O (stereo partly drawn)	76	0.42	-40	50*	82
CCCCN1CNC(=S)N(c2ccccc2OCC)C1	80	-0.17	-25	-1	88
Nc1c(C(=O)Nc2cccc(Cl)c2Cl)sc2nc(-c3cccnc3)ccc12	1.5*	-0.74	-15	-3	1.3*
Cc1ccc(O)c(-c2cc(-c3ccccc3[N+](=O)[O-])[nH]n2)c1	53	-1.8	-6	-9	61
CS(=O)(=O)N(CC(=O)NCc1ccco1)c1ccc(Cl)c(C(F)(F)F)c1	91	-0.57	-34	-2	78
CCN1C=C(Cc2cccs2)C2=C(C1)C(c1cccs1)C(C#N)=C(N)O2 (stereo not drawn)	42	-0.82	-39	-8	33
O=C(CN1CCN(Cc2ccccc2)CC1)c1c[nH]c2ccccc12	86	0.41	11	-16	77
O=C(Oc1ccccc1)c1ccccc1OS(=O)(=O)c1ccccc1	97	-1.3	-48	-11	96
CCOCCCNC(=O)c1ccc(Br)cc1	100	-0.42	47*	-25	87
O=C(/C=C/c1ccc2c(c1)OCO2)Nc1nc(-c2ccc(F)cc2F)cs1	5.8*	-0.44	-1	0	12
Cn1c(=O)c(=O)n(C)c2cc(S(=O)(=O)N3CCN(Cc4ccccc4)CC3)ccc21	93	0.27	-17	88*	88
Cc1cccc(Cn2cc(/C=C/[N+](=O)[O-])c3ccccc32)c1	3.2*	-1.8	-32	25	3.0*
O=c1[nH]cnc2c1ncn2[C@@H]1O[C@H](CO)[C@@H](O)[C@H]1O	77	1.1	4	2	91
O=C(CSc1nc(-c2cccs2)cc(C(F)(F)F)n1)Nc1cc(OCC(F)(F)F)cc([N+](=O)[O-])c1	2.1*	-1.3	-60	0	9
O=S(=O)(c1ccc(Cl)c(Cl)c1)c1snnc1-c1ccccc1	1.2*	-2.1	32	9	1.3*
COc1cccc(/C=C/C(=O)c2c(O)cc(C)oc2=O)c1O	54	-0.4	-12	47*	62
SMILES	bCat KO growth	SDO1 yeast rescue	BB579 growth dn	Yeast lifespan up	HCT116 PTEN-null
CC(=O)c1sc2nc(-c3cccs3)ccc2c1N	89	-0.66	7	-5	87
CCCCNC(=S)N/N=C/C1=CCC2CC1C2(C)C (stereo not drawn)	75	0.44	-7	0	79
COC(=O)C1=C(C(=O)OC)SC(=C2C(=S)C(C)(C)N(C(=O)CC(C)C)c3ccccc32)S1	104	-0.5	-13	-2	.
Cc1ccc(NC(=S)Nc2ccc(OC(F)F)c(Cl)c2)cc1Cl	87	-1.7	-36	-4	79
COc1ccccc1-c1cc(C(F)(F)F)nc(S(C)(=O)=O)n1	2.6*	-2.5	-1	38	38
CCN(c1ccccc1)S(=O)(=O)c1cc(C(=O)Nc2ccc(F)c(F)c2)ccc1F	4.5*	-1.2	-26	-2	3.4*
CN(Cc1c(O)ccc2c1oc(=O)c1ccccc12)C1CCCCC1	71	0.16	-23	46*	70
Fc1ccc2nc3[nH]c4ccccc4c3nc2c1	26	-1.9	63*	-29	34
Cc1ccc(C(=O)/C=C/c2ccccc2)o1	5.9*	-0.79	-39	-8	10
CCOc1ccc(C(=O)N/N=C/c2cccc3cccnc23)cc1	10	0.68	-21	-23	8
COc1ccc(N2CCN(Cc3nc(N)nc(Nc4ccc(C)c(Cl)c4)n3)CC2)cc1	0.8*	-2.2	-39	-8	1.4*
COc1ccc(NC(=O)C2CCCN2c2ccc(OC)c(OC)c2)cc1OC (stereo not drawn)	99	1.5	-10	-13	98

Screening results as filed in PubChem BioAssay.
